Among the data in article PMC9090800 (RSC Advances, 2018) are IC50 values, retold here.

Converted amounts (≈) assume the structure as drawn.

This assay has as its system C. albicans (ATCC 90028). The experiment in a line: In vitro anticandidal activity, broth dilution. The assay is classed as cell-based. The following applies: Candida albicans, ATCC90028, 24 h, read-out: IC50 ± S.D, C. albicans. In short, it runs like this: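 Broth dilution followed the NCCLS protocol. Test compound in DMSO was diluted in PBS, then tested at 1000 to 7.8 μg mL−1 in SD broth with about 2.5 × 10^3 cells per mL in 96-well plates. Plates were shaken 24 h at 30 °C, 150 rpm, and read at OD580. IC50 was the concentration halving absorbance versus untreated cells, taken from a log10 concentration versus % inhibition plot. Triplicates were run on separate occasions, with fluconazole as positive control.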
(In broth dilution the organism is exposed to a series of concentrations in liquid medium.)
Turning to `O=C(O)c1nc2ccccc2c(=O)n1Cc1cn(-c2ccccc2)nn1` [Compound 6a, 4-Oxo-3-((1-phenyl-1H-1,2,3-triazol-4-yl)methyl)-3,4-dihydroquinazoline-2-carboxylic acid], the IC50 turned out to be 119 ± 7.6 µg/mL (≈ 342 µM).

Turning to `CCOC(=O)c1nc2ccccc2c(=O)n1Cc1cn(-c2ccccc2C)nn1` [Compound 5d, Ethyl 4-oxo-3-((1-o-tolyl-1H-1,2,3-triazol-4-yl)methyl)-3,4-dihydroquinazoline-2-carboxylate], the half-maximal inhibitory concentration (IC50) is 297 ± 5.9 µg/mL (≈ 763 µM).

`CCOC(=O)c1nc2ccccc2c(=O)n1Cc1cn(-c2cccc(C)c2)nn1` [Compound 5i, Ethyl 4-oxo-3-((1-m-tolyl-1H-1,2,3-triazol-4-yl)methyl)-3,4-dihydroquinazoline-2-carboxylate]: the concentration for half-maximal inhibition (IC50) was 353 ± 11.1 µg/mL (≈ 905 µM).

In the case of `O=C(O)c1nc2ccccc2c(=O)n1Cc1cn(-c2ccc(F)cc2)nn1` [Compound 6m, 3-((1-(4-Fluorophenyl)-1H-1,2,3-triazol-4-yl)methyl)-4-oxo-3,4-dihydroquinazoline-2-carboxylic acid], the IC50 came to 172 ± 5.3 µg/mL (≈ 471 µM).

On to `COc1cccc(-n2cc(Cn3c(C(=O)O)nc4ccccc4c3=O)nn2)c1` [Compound 6j, 3-((1-(3-Methoxyphenyl)-1H-1,2,3-triazol-4-yl)methyl)-4-oxo-3,4-dihydroquinazoline-2-carboxylic acid], for which the IC50 was determined as 214 ± 11 µg/mL (≈ 568 µM).

Turning to `O=C(O)c1nc2ccccc2c(=O)n1Cc1cn(-c2ccccc2[N+](=O)[O-])nn1` [Compound 6f, 3-((1-(2-Nitrophenyl)-1H-1,2,3-triazol-4-yl)methyl)-4-oxo-3,4-dihydroquinazoline-2-carboxylic acid], the IC50 was determined as 701 ± 23.6 µg/mL (≈ 1790 µM).

In the case of `O=C(O)c1nc2ccccc2c(=O)n1Cc1cn(-c2ccccc2Cl)nn1` [Compound 6b, 3-((1-(2-Chlorophenyl)-1H-1,2,3-triazol-4-yl)methyl)-4-oxo-3,4-dihydroquinazoline-2-carboxylic acid], the IC50 turned out to be 169 ± 3.4 µg/mL (≈ 442 µM).

As for `CCOC(=O)c1nc2ccccc2c(=O)n1Cc1cn(-c2ccc(Cl)cc2)nn1` [Compound 5l, Ethyl 3-((1-(4-chlorophenyl)-1H-1,2,3-triazol-4-yl)methyl)-4-oxo-3,4-dihydroquinazoline-2-carboxylate], the IC50 is 216 ± 3.5 µg/mL (≈ 526 µM).

Regarding `O=C(O)c1nc2ccccc2c(=O)n1Cc1cn(-c2cccc([N+](=O)[O-])c2)nn1` [Compound 6k, 3-((1-(3-Nitrophenyl)-1H-1,2,3-triazol-4-yl)methyl)-4-oxo-3,4-dihydroquinazoline-2-carboxylic acid], the concentration for half-maximal inhibition (IC50) worked out at 701 ± 23.6 µg/mL (≈ 1790 µM).

Turning to `CCOC(=O)c1nc2ccccc2c(=O)n1Cc1cn(-c2ccc(F)cc2)nn1` [Compound 5m, Ethyl 3-((1-(4-fluorophenyl)-1H-1,2,3-triazol-4-yl)methyl)-4-oxo-3,4-dihydroquinazoline-2-carboxylate], the concentration for half-maximal inhibition (IC50) is 209 ± 6.5 µg/mL (≈ 532 µM).

With `O=C(O)c1nc2ccccc2c(=O)n1Cc1cn(-c2cccc(Cl)c2)nn1` [Compound 6g, 3-((1-(3-Chlorophenyl)-1H-1,2,3-triazol-4-yl)methyl)-4-oxo-3,4-dihydroquinazoline-2-carboxylic acid], the IC50 was 100 ± 4 µg/mL (≈ 263 µM).

In the case of `O=C(O)c1nc2ccccc2c(=O)n1Cc1cn(-c2ccc(Cl)cc2)nn1` [Compound 6l, 3-((1-(4-Chlorophenyl)-1H-1,2,3-triazol-4-yl)methyl)-4-oxo-3,4-dihydroquinazoline-2-carboxylic acid], the IC50 came out at 221 ± 11.2 µg/mL (≈ 579 µM).

As for `COc1ccc(-n2cc(Cn3c(C(=O)O)nc4ccccc4c3=O)nn2)cc1` [Compound 6o, 3-((1-(4-Methoxyphenyl)-1H-1,2,3-triazol-4-yl)methyl)-4-oxo-3,4-dihydroquinazoline-2-carboxylic acid], the IC50 was 125 ± 5.9 µg/mL (≈ 331 µM).

As for `CCOC(=O)c1nc2ccccc2c(=O)n1Cc1cn(-c2cccc(OC)c2)nn1` [Compound 5j, Ethyl 3-((1-(3-methoxyphenyl)-1H-1,2,3-triazol-4-yl)methyl)-4-oxo-3,4-dihydroquinazoline-2-carboxylate], the IC50 turned out to be 340 ± 7.4 µg/mL (≈ 840 µM).

In the case of `O=C(O)c1nc2ccccc2c(=O)n1Cc1cn(-c2ccc([N+](=O)[O-])cc2)nn1` [Compound 6p, 3-((1-(4-Nitrophenyl)-1H-1,2,3-triazol-4-yl)methyl)-4-oxo-3,4-dihydroquinazoline-2-carboxylic acid], the IC50 worked out at 789 ± 16.4 µg/mL (≈ 2010 µM).

In the case of `O=C(O)c1ccc(-n2cc(Cn3c(C(=O)O)nc4ccccc4c3=O)nn2)cc1` [Compound 6q, 3-((1-(4-Carboxyphenyl)-1H-1,2,3-triazol-4-yl)methyl)-4-oxo-3,4-dihydroquinazoline-2-carboxylic acid], the concentration for half-maximal inhibition (IC50) is 916 ± 15.5 µg/mL (≈ 2340 µM).

Regarding `Cc1ccccc1-n1cc(Cn2c(C(=O)O)nc3ccccc3c2=O)nn1` [Compound 6d, 4-Oxo-3-((1-o-tolyl-1H-1,2,3-triazol-4-yl)methyl)-3,4-dihydroquinazoline-2-carboxylic acid], the IC50 turned out to be 131 ± 4.3 µg/mL (≈ 363 µM).

For the molecule `Cc1cccc(-n2cc(Cn3c(C(=O)O)nc4ccccc4c3=O)nn2)c1` [Compound 6i, 4-Oxo-3-((1-m-tolyl-1H-1,2,3-triazol-4-yl)methyl)-3,4-dihydroquinazoline-2-carboxylic acid], the IC50 turned out to be 133 ± 4.2 µg/mL (≈ 369 µM).

In the case of `CCOC(=O)c1nc2ccccc2c(=O)n1Cc1cn(-c2ccccc2[N+](=O)[O-])nn1` [Compound 5f, Ethyl 3-((1-(2-nitrophenyl)-1H-1,2,3-triazol-4-yl)methyl)-4-oxo-3,4-dihydroquinazoline-2-carboxylate], the concentration for half-maximal inhibition (IC50) stood at 269 ± 5.5 µg/mL (≈ 641 µM).

With `CCOC(=O)c1nc2ccccc2c(=O)n1Cc1cn(-c2ccc([N+](=O)[O-])cc2)nn1` [Compound 5p, Ethyl 3-((1-(4-nitrophenyl)-1H-1,2,3-triazol-4-yl)methyl)-4-oxo-3,4-dihydroquinazoline-2-carboxylate], the half-inhibitory concentration (IC50) was 151 ± 15.7 µg/mL (≈ 360 µM).

As for `CCOC(=O)c1nc2ccccc2c(=O)n1Cc1cn(-c2ccccc2)nn1` [Compound 5a, Ethyl 4-oxo-3-((1-phenyl-1H-1,2,3-triazol-4-yl)methyl)-3,4-dihydroquinazoline-2-carboxylate], the IC50 came out at 228 ± 3.8 µg/mL (≈ 607 µM).

`CCOC(=O)c1nc2ccccc2c(=O)n1Cc1cn(-c2cccc(F)c2)nn1` [Compound 5h, Ethyl 3-((1-(3-fluorophenyl)-1H-1,2,3-triazol-4-yl)methyl)-4-oxo-3,4-dihydroquinazoline-2-carboxylate]: the IC50 came to 510 ± 6.4 µg/mL (≈ 1300 µM).

As to `O=C(O)c1nc2ccccc2c(=O)n1Cc1cn(-c2cccc(F)c2)nn1` [Compound 6h, 3-((1-(3-Fluorophenyl)-1H-1,2,3-triazol-4-yl)methyl)-4-oxo-3,4-dihydroquinazoline-2-carboxylic acid], the IC50 amounted to 135 ± 2.4 µg/mL (≈ 369 µM).

Consider `CCOC(=O)c1nc2ccccc2c(=O)n1Cc1cn(-c2cccc([N+](=O)[O-])c2)nn1` [Compound 5k, Ethyl 3-((1-(3-nitrophenyl)-1H-1,2,3-triazol-4-yl)methyl)-4-oxo-3,4-dihydroquinazoline-2-carboxylate], for which the IC50 is 143 ± 2.5 µg/mL (≈ 339 µM).

On to `CCOC(=O)c1nc2ccccc2c(=O)n1Cc1cn(-c2ccccc2F)nn1` [Compound 5c, Ethyl 3-((1-(2-fluorophenyl)-1H-1,2,3-triazol-4-yl)methyl)-4-oxo-3,4-dihydroquinazoline-2-carboxylate], for which the IC50 came to 110 ± 4.8 µg/mL (≈ 279 µM).

Regarding `CCOC(=O)c1nc2ccccc2c(=O)n1Cc1cn(-c2ccccc2Cl)nn1` [Compound 5b, Ethyl 3-((1-(2-chlorophenyl)-1H-1,2,3-triazol-4-yl)methyl)-4-oxo-3,4-dihydroquinazoline-2-carboxylate], the IC50 came out at 124 ± 18.4 µg/mL (≈ 304 µM).

A word on the IC50: it is the midpoint of a concentration-inhibition curve.
